Ends that are not written are not given here. * marks the point of attachment. FITC = O=C1OC2(c3ccc(O)cc3Oc3cc(O)ccc32)c2ccc(NC(=S)*)cc21
Assays:
[1] = biological target: T1, EphA4 LBD (Homo sapiens, UniProt P54764); assay: Protein NMR 2D [15N,1H]-HSQC chemical shift perturbation / titration; type: binding; settings: for binding of individual side-chain fragments by 2D HSQC: perturbations observable only at higher ligand concentrations (3 mM)
Procedure, shortened: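 15N-labelled EphA4 LBD (M9 medium with (15NH4)2SO4) at 50 µM was used. 2D [15N,1H]-HSQC spectra (32 scans, 2,048 × 128 complex points, 300 K) were recorded with and without test compound. Shifts were computed as Δδ = √[(Δ1H)² + (0.17·Δ15N)²]. For Kd, compound was titrated stepwise and Δδ was fitted to a quadratic binding equation.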

[2] = biological target: T1, EphA4 LBD; assay: Fluorescence polarization assay; type: binding; settings: 5 µM FITC-KYL, 2 µM EphA4 LBD
Procedure, shortened: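 Human EphA4 LBD (residues 29–209), His-tag purified from E. coli Rosetta-gami (DE3), at 2 µM final, was preincubated 10 min at room temperature with varying test compound in PBS pH 7.2. N-terminally FITC-labelled KYL peptide (5 µM final) was added. After 30 min at room temperature, polarization (mP) was read at ex/em 480/535 nm. Unlabelled KYL served as positive control, DMSO as negative.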

[3] = biological target: human EphA4 ligand-binding domain (residues 29-209) (human, UniProt P54764 29-209); assay: fluorescence polarisation
human EphA4 ligand-binding domain (residues 29-209), sequence (P54764 29-209): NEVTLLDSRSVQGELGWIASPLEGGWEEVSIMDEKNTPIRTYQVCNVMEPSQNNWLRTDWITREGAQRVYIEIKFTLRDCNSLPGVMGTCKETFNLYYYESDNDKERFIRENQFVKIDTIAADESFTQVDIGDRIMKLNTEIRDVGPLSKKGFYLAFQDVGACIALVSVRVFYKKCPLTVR

T1 sequence (P54764 29-209): as above

## Cc1ccc(Cl)cc1 [4-chlorotoluene]
[1]
  binding of individual side-chain fragments by 2D HSQC: weak binding affinities

## KYLP
[2]
  IC50 by FPA: inactive
[1]; 50 µM EphA4 LBD, 100 µM compound
  binding by 2D [15N,1H]-HSQC chemical shift perturbation: inactive

## Cc1c[nH]c2ccccc12 [3-methylindole]
[1]
  binding of individual side-chain fragments by 2D HSQC: weak binding affinities

## {FITC}-KYLPYWPVLSSL [FITC-labeled KYL peptide]
[3]
  binding result: binds
